Results on five molecules are retold here after ChEMBL document CHEMBL1156831, “Discovery of matrix metalloproteases selective and activated peptide-doxorubicin prodrugs as anti-tumor agents” (Bioorg Med Chem Lett, 2010).

≈ marks a conversion by molar mass, not a printed value. Numbered stars: 1 amine (or outer) side, 2 acyl side, 3 side chain; on linkers, the order of the positions; unused ones are H or OH. Square brackets hold non-standard residues; d marks the D form. Peptide text beside a SMILES is read from it. * marks the point of attachment. ξ: configuration not given here. Doxorubicin(3'-N) = COc1cccc2c1C(=O)c1c(O)c3c(c(O)c1C2=O)C[C@@](O)(C(=O)CO)C[C@@H]3O[C@H]1C[C@H](N*)[C@H](O)[C@H](C)O1; X4 = O=C(c1cc(S(=O)(=O)O)cc(S(=O)(=O)O)c1)*; Cit = NC(=O)NCCC[C@H](N)C(=O)O; Suc = O=C(CCC(=O)[*:2])[*:1]; X5 = O=C(CS(=O)(=O)O)*; ξP = O=C(O)C1CCCN1; Bn = c1ccc(C*)cc1

Data set [1] deals with 72 kDa type IV collagenase (Homo sapiens) (UniProt P08253). Put plainly: Ratio Kcat to Ki for MMP2.
For data set [2], the target named is Matrix metalloproteinase-9 (Homo sapiens) (UniProt P14780). In words: Ratio Kcat to Ki for MMP9.
Data set [3] concerns the target Matrix metalloproteinase-14 (Homo sapiens) (UniProt P50281). Put plainly: Ratio Kcat to […] for MMP14.
The target of data set [4] is Neprilysin (Homo sapiens) (UniProt P08473). In words: Ratio Kcat to […] for neprilysin.
The nature of data set [5]: Compound remaining in mouse blood after 6 hrs. It counts as ADME, tissue-based. As to conditions: read-out: Stability.
A short description of data set [6]: Aqueous solubility at pH 7.4. It counts as physicochemical. The conditions noted are these: aqueous medium.
Data set [7] in a line: Ratio of drug level in tumor to heart in mouse bearing human HT1080 cells relative to doxorubicin. The data set is classed as ADME. The conditions noted are these: ht-1080. The gist of the method: (§1)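 Dox was measured in HT1080 xenograft tumor and in heart tissue 24 h after a single iv dose in mice. The tumor/heart Dox ratio was normalized to the ratio obtained with free Dox.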

The nature of data set [8]: Biodistribution in tumor in mouse bearing human HT1080 relative to doxorubicin. The data set is classed as ADME, organism-based, Neoplasm. The conditions noted are these: in vivo. The gist of the method: as §1
Data set [9] relates to Bone marrow. Put plainly: Bone marrow toxicity in mouse bone marrow assessed as reticulocyte count at 2 umol/kg qd for 10 days. The data set is classed as tissue-based. The conditions noted are these: in vivo, 240 h. The gist of the method: (§2)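 Mice were dosed once daily for 10 days (qdx10). Marrow toxicity was read out as the reticulocyte level, expressed as a percentage, and compared with vehicle-treated mice.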

For data set [10], the system named is Bone marrow. In words: Bone marrow toxicity in mouse bone marrow assessed as reticulocyte count at 4 umol/kg qd for 10 days. The data set is classed as tissue-based. The conditions noted are these: in vivo, 240 h. The gist of the method: as §2
The subject of data set [11] is Bone marrow. Put plainly: Bone marrow toxicity in mouse bone marrow assessed as reticulocyte count at 6 umol/kg qd for 10 days. The data set is classed as tissue-based. The conditions noted are these: in vivo, 240 h. The gist of the method:
as §2

Data set [12] relates to Bone marrow. Put plainly: Bone marrow toxicity in mouse bone marrow assessed as reticulocyte count at 14 umol/kg qd for 10 days. The data set is classed as tissue-based. As to conditions: in vivo, 240 h. The gist of the method:
as §2

Sequence of Neprilysin (Homo sapiens) (P08473 whole entry): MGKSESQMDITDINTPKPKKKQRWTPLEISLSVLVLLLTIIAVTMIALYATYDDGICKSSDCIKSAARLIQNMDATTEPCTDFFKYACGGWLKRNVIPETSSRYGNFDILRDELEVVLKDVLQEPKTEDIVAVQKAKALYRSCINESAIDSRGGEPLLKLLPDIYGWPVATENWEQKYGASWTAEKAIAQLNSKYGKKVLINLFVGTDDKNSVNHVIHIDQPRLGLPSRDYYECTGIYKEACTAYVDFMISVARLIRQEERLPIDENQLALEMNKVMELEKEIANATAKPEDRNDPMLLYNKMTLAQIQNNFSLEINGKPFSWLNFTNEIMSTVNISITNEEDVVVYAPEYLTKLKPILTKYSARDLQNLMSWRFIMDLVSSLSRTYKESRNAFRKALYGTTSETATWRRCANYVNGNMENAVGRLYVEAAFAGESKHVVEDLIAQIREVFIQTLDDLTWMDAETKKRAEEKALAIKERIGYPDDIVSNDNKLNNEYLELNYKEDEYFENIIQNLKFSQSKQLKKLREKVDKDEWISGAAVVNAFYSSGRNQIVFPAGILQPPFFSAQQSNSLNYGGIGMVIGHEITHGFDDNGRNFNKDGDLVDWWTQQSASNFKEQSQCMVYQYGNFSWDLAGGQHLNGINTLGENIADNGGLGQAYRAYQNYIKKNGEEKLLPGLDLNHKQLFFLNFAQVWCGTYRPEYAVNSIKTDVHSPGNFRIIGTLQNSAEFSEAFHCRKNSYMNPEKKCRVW
Sequence of 72 kDa type IV collagenase (Homo sapiens) (P08253 110-660 limits assumed): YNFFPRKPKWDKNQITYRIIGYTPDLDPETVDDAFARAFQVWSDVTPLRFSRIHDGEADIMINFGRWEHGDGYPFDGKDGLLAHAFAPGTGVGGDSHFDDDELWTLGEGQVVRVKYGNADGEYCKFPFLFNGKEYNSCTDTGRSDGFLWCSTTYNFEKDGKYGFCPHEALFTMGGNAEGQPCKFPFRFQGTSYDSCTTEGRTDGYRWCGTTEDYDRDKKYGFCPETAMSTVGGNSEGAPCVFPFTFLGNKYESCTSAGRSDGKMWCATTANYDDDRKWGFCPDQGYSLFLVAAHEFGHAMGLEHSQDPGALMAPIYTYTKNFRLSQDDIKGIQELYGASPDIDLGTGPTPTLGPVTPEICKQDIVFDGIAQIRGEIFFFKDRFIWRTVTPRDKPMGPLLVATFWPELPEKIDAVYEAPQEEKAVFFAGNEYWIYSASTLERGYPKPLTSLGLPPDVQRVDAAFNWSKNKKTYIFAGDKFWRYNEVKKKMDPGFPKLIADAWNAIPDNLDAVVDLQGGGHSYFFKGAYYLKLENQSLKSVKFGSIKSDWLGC
Sequence of Matrix metalloproteinase-9 (Homo sapiens) (P14780 whole entry): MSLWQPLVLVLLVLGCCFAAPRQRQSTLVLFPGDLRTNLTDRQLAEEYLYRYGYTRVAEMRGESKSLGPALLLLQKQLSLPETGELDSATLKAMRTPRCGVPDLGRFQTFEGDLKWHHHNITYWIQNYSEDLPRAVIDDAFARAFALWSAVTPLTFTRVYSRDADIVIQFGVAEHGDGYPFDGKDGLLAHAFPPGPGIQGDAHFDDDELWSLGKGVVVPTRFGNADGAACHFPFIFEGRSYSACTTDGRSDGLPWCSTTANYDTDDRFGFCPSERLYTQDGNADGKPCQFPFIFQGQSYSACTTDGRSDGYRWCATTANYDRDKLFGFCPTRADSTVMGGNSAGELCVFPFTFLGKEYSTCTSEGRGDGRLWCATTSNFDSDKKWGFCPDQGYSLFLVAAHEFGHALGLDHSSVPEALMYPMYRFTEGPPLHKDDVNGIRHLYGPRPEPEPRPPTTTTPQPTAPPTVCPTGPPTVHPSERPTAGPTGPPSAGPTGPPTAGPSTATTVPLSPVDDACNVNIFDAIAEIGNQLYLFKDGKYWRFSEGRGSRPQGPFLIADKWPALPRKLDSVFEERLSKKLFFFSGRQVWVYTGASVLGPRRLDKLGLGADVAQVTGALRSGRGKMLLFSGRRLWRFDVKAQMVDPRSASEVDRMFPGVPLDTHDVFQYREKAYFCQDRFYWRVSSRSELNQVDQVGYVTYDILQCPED

`COc1cccc2c1C(=O)c1c(O)c3c(c(O)c1C2=O)C[C@@](O)(C(=O)CO)C[C@@H]3O[C@H]1C[C@H](NC(=O)[C@H](CC(C)C)NC(=O)[C@H](Cc2ccc(O)cc2)NC(=O)[C@H](COCc2ccccc2)NC(=O)CNC(=O)[C@H](CC(C)C)NC(=O)C2CCCN2C(=O)CCC(=O)O)[C@H](O)[C@H](C)O1` (stereo partly drawn) (Suc-[ξP]LGS(Bn)YL-{Doxorubicin(3'-N)}): the Ratio is 20 in data set [1], 52 in data set [2], 89 in data set [3] and less than 1 in data set [4]. For the same molecule, the remaining at 6 h in data set [5] was 100%. The concentration in solution in [6] (solubility) was 1400 µg/mL (≈ 1030 µM).

Consider `COc1cccc2c1C(=O)c1c(O)c3c(c(O)c1C2=O)C[C@@](O)(C(=O)CO)C[C@@H]3O[C@H]1C[C@H](NC(=O)[C@H](CC(C)C)NC(=O)[C@H](Cc2ccc(O)cc2)NC(=O)[C@@H](NC(=O)CNC(=O)[C@H](CO)NC(=O)[C@@H]2CCCN2C(=O)c2cc(S(=O)(=O)O)cc(S(=O)(=O)O)c2)[C@@H](C)OCc2ccccc2)[C@H](O)[C@H](C)O1` (X4-PSGT(Bn)YL-{Doxorubicin(3'-N)}), for which the Ratio was 114 in data set [1]; more than 120 in data set [2]; more than 120 in data set [3]; less than 1 in [4]; 13 in data set [7]. Besides, the remaining at 6 h in data set [5] was determined as 100%. Besides, in data set [8], the Drug uptake was 600 pmol/g.

For the molecule `COc1cccc2c1C(=O)c1c(O)c3c(c(O)c1C2=O)C[C@@](O)(C(=O)CO)C[C@@H]3O[C@H]1C[C@H](NC(=O)[C@H](CC(C)C)NC(=O)[C@H](Cc2ccc(O)cc2)NC(=O)[C@H](COCc2ccccc2)NC(=O)CNC(=O)[C@H](CC(C)C)NC(=O)[C@@H]2CCCN2C(=O)CS(=O)(=O)O)[C@H](O)[C@H](C)O1` (X5-PLGS(Bn)YL-{Doxorubicin(3'-N)}), the Ratio in data set [1] was 37; in [2], 25; in [3] it was 111; in data set [4] it was less than 1; in [7], 16. The remaining at 6 h in data set [5] turned out to be 90%. The molecule further registered a solubility in data set [6] of more than 2400 µg/mL. Besides, the Drug uptake in data set [8] turned out to be 1500 pmol/g.

On to `COc1cccc2c1C(=O)c1c(O)c3c(c(O)c1C2=O)C[C@@](O)(C(=O)CO)C[C@@H]3O[C@H]1C[C@H](NC(=O)[C@H](CC(C)C)NC(=O)[C@H](Cc2ccc(O)cc2)NC(=O)[C@H](COCc2ccccc2)NC(=O)CNC(=O)[C@H](CCCNC(N)=O)NC(=O)[C@@H]2CCCN2C(=O)CS(=O)(=O)O)[C@H](O)[C@H](C)O1` (X5-P[Cit]GS(Bn)YL-{Doxorubicin(3'-N)}), for which the Ratio in data set [1] was 25; in data set [2], 38; in [3], 56; in data set [4], less than 1. Besides, in [5], the remaining at 6 h was determined as 29%. The same molecule had a solubility in [6] of more than 2300 µg/mL.

Take `COc1cccc2c1C(=O)c1c(O)c3c(c(O)c1C2=O)C[C@@](O)(C(=O)CO)C[C@@H]3O[C@H]1C[C@H](N)[C@H](O)[C@H](C)O1` [DOXORUBICIN]: the Activity was 0.4% in data set [9], 0.1% in data set [10], 0.3% in data set [11] and 0.2% in data set [12]. Besides, in data set [7], the Ratio came out at 1. Further, the Drug uptake in [8] came to 1600 pmol/g.
